Results on one compound are retold here after ChEMBL document CHEMBL5661979, “Pharmacological inhibition of BMK1 suppresses tumor growth through promyelocytic leukemia protein” (Cancer Cell, 2010).

What all share (assay type): subcellular
The target in test [1] is Serine/threonine-protein kinase Aurora (Homo sapiens, UniProt Q96GD4+Q9UQB9+O14965). The experiment in a line: Inhibition of AURA/AURB/AURC in human HeLa cells lysate pre incubated for 15 mins followed by ATP acyl phosphate probe addition and measured after 10 mins by LC-MS/MS analysis. A digest of the protocol: (§1)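 KiNativ-type profiling in HeLa lysate (5 mg/mL total protein). Lysate preincubated 15 min with inhibitor at 50, 10, 2, 0.8 or 0 μM, then ATP or ADP acylphosphate probe added (5 μM final) for 10 min. Reaction stopped with urea and analysed by targeted MS, using up to four fragment ions per kinase peptide-probe conjugate. % inhibition calculated against untreated lysate. Duplicate reactions.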

The target of test [2] is Eukaryotic elongation factor 2 kinase (Homo sapiens, UniProt O00418). The experiment in a line: Inhibition of EEF2K in human HeLa cells lysate pre incubated for 15 mins followed by ATP acyl phosphate probe addition and measured after 10 mins by LC-MS/MS analysis.
In test [3] the target is T1, Phosphatidylinositol 5-phosphate 4-kinase type-2 alpha (Homo sapiens, UniProt P48426).
T1 sequence (P48426 whole entry): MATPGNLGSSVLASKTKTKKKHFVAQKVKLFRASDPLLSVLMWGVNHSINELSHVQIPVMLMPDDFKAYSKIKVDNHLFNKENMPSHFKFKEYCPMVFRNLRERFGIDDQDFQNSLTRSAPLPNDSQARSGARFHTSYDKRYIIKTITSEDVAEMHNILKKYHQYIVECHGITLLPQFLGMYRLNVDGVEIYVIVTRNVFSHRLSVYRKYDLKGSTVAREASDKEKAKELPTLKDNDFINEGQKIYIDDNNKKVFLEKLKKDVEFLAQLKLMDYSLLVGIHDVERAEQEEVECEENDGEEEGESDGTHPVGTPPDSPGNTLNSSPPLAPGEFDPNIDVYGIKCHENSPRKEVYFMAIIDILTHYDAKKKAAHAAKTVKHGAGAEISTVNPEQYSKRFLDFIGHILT
The experiment in a line: Inhibition of PIP5K2A LIP1 labeling site in human HeLa cells lysate pre incubated for 15 mins followed by ATP acyl phosphate probe addition and measured after 10 mins by LC-MS/MS analysis.

The target in test [4] is Serine/threonine-protein kinase N2 (Homo sapiens, UniProt Q16513). The experiment in a line: Inhibition of PKN2 in human HeLa cells lysate pre incubated for 15 mins followed by ATP acyl phosphate probe addition and measured after 10 mins by LC-MS/MS analysis.
The target in test [5] is Cyclin-dependent kinase 12 (Homo sapiens, UniProt Q9NYV4). Nature of the test: Inhibition of CRK7 in human HeLa cells lysate pre incubated for 15 mins followed by ADP acyl phosphate probe addition and measured after 10 mins by LC-MS/MS analysis.
Sequence of Cyclin-dependent kinase 12 (Q9NYV4 whole entry): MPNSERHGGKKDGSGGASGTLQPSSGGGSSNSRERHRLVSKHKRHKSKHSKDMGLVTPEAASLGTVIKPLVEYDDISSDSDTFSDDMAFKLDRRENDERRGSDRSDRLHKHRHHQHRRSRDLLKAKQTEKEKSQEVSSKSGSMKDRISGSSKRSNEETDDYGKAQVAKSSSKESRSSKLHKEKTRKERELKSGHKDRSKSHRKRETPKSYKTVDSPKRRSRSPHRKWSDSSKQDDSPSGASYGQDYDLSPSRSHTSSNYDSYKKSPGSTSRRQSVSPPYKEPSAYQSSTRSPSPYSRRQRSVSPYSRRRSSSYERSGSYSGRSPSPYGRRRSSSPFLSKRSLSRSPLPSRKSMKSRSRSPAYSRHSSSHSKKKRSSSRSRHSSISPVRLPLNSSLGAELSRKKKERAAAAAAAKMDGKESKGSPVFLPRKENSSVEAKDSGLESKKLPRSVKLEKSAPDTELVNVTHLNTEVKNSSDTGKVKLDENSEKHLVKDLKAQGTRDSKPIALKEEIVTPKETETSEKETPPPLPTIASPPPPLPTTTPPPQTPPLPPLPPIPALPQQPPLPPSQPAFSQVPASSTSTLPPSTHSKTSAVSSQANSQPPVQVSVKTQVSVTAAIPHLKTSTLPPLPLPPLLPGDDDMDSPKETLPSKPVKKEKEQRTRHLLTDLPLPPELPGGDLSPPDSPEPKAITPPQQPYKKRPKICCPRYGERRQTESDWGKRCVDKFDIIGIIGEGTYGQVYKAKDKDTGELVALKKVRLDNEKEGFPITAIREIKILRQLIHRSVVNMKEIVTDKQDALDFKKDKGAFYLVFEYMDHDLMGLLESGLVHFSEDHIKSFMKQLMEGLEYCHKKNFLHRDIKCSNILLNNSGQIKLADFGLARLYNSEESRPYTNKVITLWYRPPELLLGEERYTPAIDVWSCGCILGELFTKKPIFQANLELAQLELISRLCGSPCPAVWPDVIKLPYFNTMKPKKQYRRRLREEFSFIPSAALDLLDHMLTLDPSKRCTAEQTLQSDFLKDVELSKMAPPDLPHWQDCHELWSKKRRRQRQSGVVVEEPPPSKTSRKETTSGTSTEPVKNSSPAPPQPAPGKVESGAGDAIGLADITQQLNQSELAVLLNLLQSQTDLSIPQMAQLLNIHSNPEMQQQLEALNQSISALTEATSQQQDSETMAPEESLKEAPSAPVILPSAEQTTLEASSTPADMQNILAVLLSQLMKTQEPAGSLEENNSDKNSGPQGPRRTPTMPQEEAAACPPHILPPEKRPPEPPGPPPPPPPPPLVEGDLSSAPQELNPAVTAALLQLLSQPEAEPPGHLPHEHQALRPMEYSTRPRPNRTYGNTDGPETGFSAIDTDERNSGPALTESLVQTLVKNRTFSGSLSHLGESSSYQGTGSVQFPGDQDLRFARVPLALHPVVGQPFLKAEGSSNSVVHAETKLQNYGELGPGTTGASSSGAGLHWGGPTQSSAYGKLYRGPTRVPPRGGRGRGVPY
Test [6] concerns the target Serine/threonine-protein kinase/endoribonuclease IRE1 (Homo sapiens, UniProt O75460). The experiment in a line: Inhibition of IRE1 in human HeLa cells lysate pre incubated for 15 mins followed by ADP acyl phosphate probe addition and measured after 10 mins by LC-MS/MS analysis.
In test [7] the target is Serine/threonine-protein kinase 10 (Homo sapiens, UniProt O94804). Nature of the test: Inhibition of LOK in human HeLa cells lysate pre incubated for 15 mins followed by ADP acyl phosphate probe addition and measured after 10 mins by LC-MS/MS analysis.
Sequence of Serine/threonine-protein kinase 10 (O94804 whole entry): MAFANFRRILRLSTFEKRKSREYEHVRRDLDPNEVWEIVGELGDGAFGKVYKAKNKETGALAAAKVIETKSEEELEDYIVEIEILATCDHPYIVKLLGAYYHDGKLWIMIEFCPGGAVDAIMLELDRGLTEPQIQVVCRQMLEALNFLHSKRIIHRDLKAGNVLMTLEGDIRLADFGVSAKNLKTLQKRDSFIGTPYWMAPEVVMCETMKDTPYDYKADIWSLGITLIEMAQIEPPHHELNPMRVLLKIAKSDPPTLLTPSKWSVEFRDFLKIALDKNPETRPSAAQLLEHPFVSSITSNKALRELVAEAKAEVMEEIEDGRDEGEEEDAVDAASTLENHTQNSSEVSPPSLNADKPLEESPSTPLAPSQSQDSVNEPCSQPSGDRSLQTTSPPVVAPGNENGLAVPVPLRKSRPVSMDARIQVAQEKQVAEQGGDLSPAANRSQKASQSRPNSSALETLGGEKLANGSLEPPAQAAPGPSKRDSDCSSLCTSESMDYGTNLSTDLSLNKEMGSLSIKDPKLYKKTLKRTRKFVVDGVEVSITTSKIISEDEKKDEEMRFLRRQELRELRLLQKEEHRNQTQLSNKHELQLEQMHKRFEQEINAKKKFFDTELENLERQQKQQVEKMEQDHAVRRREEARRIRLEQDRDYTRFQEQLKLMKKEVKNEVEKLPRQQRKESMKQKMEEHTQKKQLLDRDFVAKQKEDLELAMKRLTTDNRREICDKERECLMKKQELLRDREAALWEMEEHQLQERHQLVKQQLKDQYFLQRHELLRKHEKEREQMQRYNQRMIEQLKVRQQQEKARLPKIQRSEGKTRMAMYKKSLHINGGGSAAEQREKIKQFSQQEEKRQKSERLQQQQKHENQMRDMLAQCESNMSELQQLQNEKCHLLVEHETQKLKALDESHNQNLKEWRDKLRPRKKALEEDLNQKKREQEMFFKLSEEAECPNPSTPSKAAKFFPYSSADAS
Test [8] has as its target Cyclin-dependent kinase 16 (Homo sapiens, UniProt Q00536). The experiment in a line: Inhibition of PCTAIRE1 in human HeLa cells lysate at 50 uM pre incubated for 15 mins followed by ADP acyl phosphate probe addition and measured after 10 mins by LC-MS/MS analysis relative to control. As to conditions: time 25.0 min.
The target in test [9] is T2, Cyclin-dependent kinase 2 (Homo sapiens, UniProt P24941). The experiment in a line: Inhibition of CDK2 K2 site in human HeLa cells lysate at 10 uM pre incubated for 15 mins followed by ADP acyl phosphate probe addition and measured after 10 mins by LC-MS/MS analysis relative to control. To be noted: time 25.0 min. Put shortly:
(§2)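 KiNativ profiling in HeLa lysate (5 mg/mL total protein). Lysate incubated 15 min with inhibitor at 50, 10, 2, 0.8 or 0 μM. ATP or ADP acylphosphate probe then added (5 μM final) and reacted 10 min. Reaction stopped with urea and analysed by targeted MS, using up to four fragment ions per kinase peptide-probe conjugate. % inhibition taken against untreated lysate. Run in duplicate.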

Test [10] deals with Ribosomal protein S6 kinase alpha-1 (Homo sapiens, UniProt Q15418). Nature of the test: Inhibition of RSK1 domain 2 in human HeLa cells lysate at 50 uM pre incubated for 15 mins followed by ATP acyl phosphate probe addition and measured after 10 mins by LC-MS/MS analysis relative to control. To be noted: time 25.0 min.
Sequence of Ribosomal protein S6 kinase alpha-1 (Q15418 whole entry, the tested form may be a part): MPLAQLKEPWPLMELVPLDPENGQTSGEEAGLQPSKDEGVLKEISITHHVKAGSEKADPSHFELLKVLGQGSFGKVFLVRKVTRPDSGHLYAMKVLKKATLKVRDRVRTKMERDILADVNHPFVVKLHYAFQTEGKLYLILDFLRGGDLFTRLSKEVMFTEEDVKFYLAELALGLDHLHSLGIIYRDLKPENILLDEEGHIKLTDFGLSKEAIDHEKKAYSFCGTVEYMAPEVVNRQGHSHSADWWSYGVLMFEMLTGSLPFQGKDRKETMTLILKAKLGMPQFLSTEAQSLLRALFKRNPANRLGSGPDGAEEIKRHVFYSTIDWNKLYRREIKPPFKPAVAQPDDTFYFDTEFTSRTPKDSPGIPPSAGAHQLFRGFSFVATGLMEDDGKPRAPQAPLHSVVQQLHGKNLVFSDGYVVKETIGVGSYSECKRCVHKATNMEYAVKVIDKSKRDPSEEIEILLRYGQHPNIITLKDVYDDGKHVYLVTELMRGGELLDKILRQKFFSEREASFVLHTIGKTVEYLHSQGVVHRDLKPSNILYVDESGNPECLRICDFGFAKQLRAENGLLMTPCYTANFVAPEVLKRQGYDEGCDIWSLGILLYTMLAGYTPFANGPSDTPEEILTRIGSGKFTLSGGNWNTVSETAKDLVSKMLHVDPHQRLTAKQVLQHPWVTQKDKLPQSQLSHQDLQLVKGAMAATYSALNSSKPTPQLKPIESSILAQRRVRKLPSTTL
Test [11] addresses T2, Cyclin-dependent kinase 2. Nature of the test: Inhibition of CDK2 in human HeLa cells lysate at 50 uM pre incubated for 15 mins followed by ATP acyl phosphate probe addition and measured after 10 mins by LC-MS/MS analysis relative to control. To be noted: time 25.0 min. A digest of the protocol: as §2
Test [12] has as its target p38 delta/gamma (Homo sapiens) (UniProt O15264+P53778). Nature of the test: Inhibition of p38d/p38g in human HeLa cells lysate at 10 uM pre incubated for 15 mins followed by ATP acyl phosphate probe addition and measured after 10 mins by LC-MS/MS analysis relative to control. To be noted: time 25.0 min.
The target in test [13] is Phosphatidylinositol 3-kinase catalytic subunit type 3 (Homo sapiens, UniProt Q8NEB9). The experiment in a line: Inhibition of PIK3C3 in human HeLa cells lysate at 2 uM pre incubated for 15 mins followed by ATP acyl phosphate probe addition and measured after 10 mins by LC-MS/MS analysis relative to control. As to conditions: time 25.0 min.
Sequence of Phosphatidylinositol 3-kinase catalytic subunit type 3 (Q8NEB9 whole entry, canonical isoform): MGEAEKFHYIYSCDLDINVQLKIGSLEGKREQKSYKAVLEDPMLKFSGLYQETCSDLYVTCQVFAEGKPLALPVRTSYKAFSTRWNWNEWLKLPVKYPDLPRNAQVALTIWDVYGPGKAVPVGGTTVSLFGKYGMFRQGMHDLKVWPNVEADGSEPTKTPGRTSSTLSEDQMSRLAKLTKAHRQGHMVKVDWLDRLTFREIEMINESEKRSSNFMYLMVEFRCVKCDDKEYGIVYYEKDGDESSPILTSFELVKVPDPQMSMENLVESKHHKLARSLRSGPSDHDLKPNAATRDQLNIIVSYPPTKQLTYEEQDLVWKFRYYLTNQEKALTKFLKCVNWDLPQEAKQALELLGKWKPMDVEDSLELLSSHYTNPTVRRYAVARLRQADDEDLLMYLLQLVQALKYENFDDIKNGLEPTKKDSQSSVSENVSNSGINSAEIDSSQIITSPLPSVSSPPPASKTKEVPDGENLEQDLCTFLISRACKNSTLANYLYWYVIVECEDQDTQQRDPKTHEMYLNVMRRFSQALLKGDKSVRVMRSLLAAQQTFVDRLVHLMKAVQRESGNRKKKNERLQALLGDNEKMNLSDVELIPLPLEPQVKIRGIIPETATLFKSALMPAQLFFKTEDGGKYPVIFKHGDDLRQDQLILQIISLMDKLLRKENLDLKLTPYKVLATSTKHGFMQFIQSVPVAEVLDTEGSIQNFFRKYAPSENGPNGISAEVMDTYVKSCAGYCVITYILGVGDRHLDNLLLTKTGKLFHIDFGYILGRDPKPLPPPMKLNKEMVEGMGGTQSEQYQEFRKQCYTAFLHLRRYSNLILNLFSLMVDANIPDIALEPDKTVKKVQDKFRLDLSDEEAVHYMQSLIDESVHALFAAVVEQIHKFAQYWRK
Test [14] addresses T3, Phosphorylase b kinase gamma catalytic chain, liver/testis isoform (Homo sapiens) (UniProt P15735).
T3 sequence (whole entry): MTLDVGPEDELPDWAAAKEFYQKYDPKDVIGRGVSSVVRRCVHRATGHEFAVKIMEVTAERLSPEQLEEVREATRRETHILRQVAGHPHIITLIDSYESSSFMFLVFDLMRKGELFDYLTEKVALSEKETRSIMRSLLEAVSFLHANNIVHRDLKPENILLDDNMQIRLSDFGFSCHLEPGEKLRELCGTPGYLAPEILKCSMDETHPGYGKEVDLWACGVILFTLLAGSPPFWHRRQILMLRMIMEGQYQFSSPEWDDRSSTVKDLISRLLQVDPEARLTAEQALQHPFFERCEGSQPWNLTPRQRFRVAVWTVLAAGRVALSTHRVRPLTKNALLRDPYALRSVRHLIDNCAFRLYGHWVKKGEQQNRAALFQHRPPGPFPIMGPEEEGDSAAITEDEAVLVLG
The experiment in a line: Inhibition of PHKg2 in human HeLa cells lysate at 2 uM pre incubated for 15 mins followed by ATP acyl phosphate probe addition and measured after 10 mins by LC-MS/MS analysis relative to control. To be noted: time 25.0 min.

Test [15] has as its target Tyrosine-protein kinase CSK (Homo sapiens, UniProt P41240). Nature of the test: Inhibition of CSK in human HeLa cells lysate at 2 uM pre incubated for 15 mins followed by ATP acyl phosphate probe addition and measured after 10 mins by LC-MS/MS analysis relative to control. To be noted: time 25.0 min.
Test [16] deals with Calcium/calmodulin-dependent protein kinase type 1D (Homo sapiens, UniProt Q8IU85). Nature of the test: Inhibition of CAMK1d in human HeLa cells lysate at 2 uM pre incubated for 15 mins followed by ATP acyl phosphate probe addition and measured after 10 mins by LC-MS/MS analysis relative to control. To be noted: time 25.0 min. A digest of the protocol: as §1

The structures appear in SMILES notation.

Sequence of Serine/threonine-protein kinase/endoribonuclease IRE1 (O75460 whole entry): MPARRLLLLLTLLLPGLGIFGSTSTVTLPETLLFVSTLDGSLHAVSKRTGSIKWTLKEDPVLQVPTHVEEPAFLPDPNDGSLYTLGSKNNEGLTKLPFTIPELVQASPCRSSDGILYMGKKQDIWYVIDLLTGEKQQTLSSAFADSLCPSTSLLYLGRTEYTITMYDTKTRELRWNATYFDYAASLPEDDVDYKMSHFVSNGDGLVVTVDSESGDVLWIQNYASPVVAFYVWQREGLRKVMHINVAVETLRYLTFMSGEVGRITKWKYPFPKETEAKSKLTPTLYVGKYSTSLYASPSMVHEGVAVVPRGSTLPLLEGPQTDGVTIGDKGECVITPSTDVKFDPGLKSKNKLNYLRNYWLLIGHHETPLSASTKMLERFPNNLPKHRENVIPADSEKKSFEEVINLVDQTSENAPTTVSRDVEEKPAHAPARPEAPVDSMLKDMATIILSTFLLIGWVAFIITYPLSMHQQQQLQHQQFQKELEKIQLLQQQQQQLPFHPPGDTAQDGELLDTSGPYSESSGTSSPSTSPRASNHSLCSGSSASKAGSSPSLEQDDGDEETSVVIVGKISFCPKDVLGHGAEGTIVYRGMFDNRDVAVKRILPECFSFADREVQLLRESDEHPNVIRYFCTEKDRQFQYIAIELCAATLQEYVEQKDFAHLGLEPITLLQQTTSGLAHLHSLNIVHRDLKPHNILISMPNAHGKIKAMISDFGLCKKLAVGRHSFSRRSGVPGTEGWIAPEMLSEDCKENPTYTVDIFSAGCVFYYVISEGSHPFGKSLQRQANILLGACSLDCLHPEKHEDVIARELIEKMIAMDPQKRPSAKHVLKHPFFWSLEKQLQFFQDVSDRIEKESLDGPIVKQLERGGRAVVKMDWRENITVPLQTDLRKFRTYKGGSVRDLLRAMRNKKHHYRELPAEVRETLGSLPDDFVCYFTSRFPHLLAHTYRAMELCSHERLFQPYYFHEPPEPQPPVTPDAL

The term IC50 denotes the concentration at which inhibition is half-maximal. A lower IC50 goes with greater potency. One may read the inhibition as the relative decrease from the control value, in per cent. On to `CCOc1cc(N2CCC(O)CC2)ccc1Nc1ncc2c(n1)N(C)c1ccccc1C(=O)N2C`, for which the IC50 in test [1], in test [2], in [3], in [4], in test [5] and in [6] was over 50 µM in each case. For the same compound, the IC50 in test [7] was over 50 µM. In addition, the inhibition was 11.3% in test [8]; -7.5% in [9]; 73.1% in test [10]; -1.9% in test [11]; 100% in [12]; -0.4% in test [13]. The inhibition was 3.7% in [14], -4.4% in [15] and 4.4% in test [16].
